In publication PMC4431946 (Journal of the American Chemical Society, 2015):
Read-outs that look alike come from different tables or passages of the source.

Tests used:
rat nNOS [1] = target: T1, rat nNOS (Rattus norvegicus, UniProt P29476); conditions: result in words; reported earlier; cited from earlier work
nNOS = nNOS (Rattus norvegicus, UniProt P29476); assay: LC/MS of amino acid metabolites after inactivation of nNOS by 1; type: biochemical; conditions: 56 µM of 1, 37 °C, 3 h
rat nNOS [2] = target: T1, rat nNOS; assay: Irreversible inhibition kinetics; type: biochemical; conditions: for time-dependent inactivation of nNOS: result in words
rat nNOS [3] = target: T1, rat nNOS; assay: Hemoglobin NO generation assay; type: biochemical
ferric nNOS = ferric nNOS (Rattus norvegicus, UniProt P29476); assay: Spectral titration of ferric nNOS-H4B; type: binding
Method in brief: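 Ferric full-length rat nNOS-H4B, 5 µM, in 50 mM HEPES pH 7.5 with 100 mM NaCl, titrated by 1–2 µL additions of test compound. Difference spectra recorded from 350–550 nm. Peak (~455 nm) minus trough (400 nm) absorbance plotted against ligand concentration.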

ferrous nNOS = ferrous nNOS (Rattus norvegicus, UniProt P29476); assay: Spectral titration of dithionite-reduced; type: binding
Method in brief: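 Full-length rat nNOS-H4B reduced with dithionite and desalted under anaerobic conditions in a glovebox. Degassed 50 mM HEPES pH 7.5 with 100 mM NaCl; compound stocks made in degassed buffer. Test compound added in 1–2 µL portions from 1, 5 and 20 mM stocks, totalling <2% of volume. Double-beam scans from 350–600 nm, repeated until stable. Peak (~455 nm) minus trough (410 nm) absorbance fitted with a quadratic function for apparent Ks.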

Sequence of ferrous nNOS (P29476 whole entry): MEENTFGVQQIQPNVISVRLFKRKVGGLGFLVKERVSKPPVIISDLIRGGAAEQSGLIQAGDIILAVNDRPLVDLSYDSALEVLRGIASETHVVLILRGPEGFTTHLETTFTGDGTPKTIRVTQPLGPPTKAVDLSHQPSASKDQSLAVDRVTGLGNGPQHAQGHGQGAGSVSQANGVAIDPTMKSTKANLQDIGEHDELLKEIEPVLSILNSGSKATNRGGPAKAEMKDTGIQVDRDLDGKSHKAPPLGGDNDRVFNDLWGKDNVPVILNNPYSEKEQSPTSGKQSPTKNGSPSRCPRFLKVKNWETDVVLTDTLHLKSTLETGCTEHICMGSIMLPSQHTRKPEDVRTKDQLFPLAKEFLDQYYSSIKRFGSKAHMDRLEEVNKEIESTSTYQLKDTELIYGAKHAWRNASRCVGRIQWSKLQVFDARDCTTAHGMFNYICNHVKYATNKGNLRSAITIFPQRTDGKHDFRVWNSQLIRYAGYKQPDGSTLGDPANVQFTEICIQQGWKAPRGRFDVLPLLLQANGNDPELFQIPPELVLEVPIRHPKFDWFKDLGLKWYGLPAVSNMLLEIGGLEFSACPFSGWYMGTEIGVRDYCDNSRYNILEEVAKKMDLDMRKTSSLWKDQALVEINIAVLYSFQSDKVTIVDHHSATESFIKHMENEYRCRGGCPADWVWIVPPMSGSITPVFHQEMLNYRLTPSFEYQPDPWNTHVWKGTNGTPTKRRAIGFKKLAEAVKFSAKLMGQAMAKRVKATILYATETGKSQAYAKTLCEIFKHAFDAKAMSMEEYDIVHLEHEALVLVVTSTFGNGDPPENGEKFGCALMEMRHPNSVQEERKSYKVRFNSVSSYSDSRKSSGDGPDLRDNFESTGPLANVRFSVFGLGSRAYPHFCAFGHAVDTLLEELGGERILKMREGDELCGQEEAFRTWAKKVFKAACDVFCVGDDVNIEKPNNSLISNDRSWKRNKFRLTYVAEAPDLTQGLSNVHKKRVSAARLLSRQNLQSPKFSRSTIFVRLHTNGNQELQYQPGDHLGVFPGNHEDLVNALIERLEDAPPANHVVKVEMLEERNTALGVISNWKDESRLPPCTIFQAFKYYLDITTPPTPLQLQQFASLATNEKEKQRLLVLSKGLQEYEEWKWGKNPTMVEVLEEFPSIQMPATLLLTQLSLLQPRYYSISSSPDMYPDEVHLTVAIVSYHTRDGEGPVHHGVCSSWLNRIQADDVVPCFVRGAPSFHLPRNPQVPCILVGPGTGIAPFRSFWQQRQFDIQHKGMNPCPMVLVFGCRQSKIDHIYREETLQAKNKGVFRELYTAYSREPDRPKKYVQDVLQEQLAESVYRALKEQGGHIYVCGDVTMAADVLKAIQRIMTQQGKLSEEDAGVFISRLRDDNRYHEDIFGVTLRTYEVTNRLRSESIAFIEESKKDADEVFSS
Sequence of ferric nNOS (P29476 whole entry): as above

SMILES | IC50 (rat nNOS [3]) [µM] | Ki (rat nNOS [3]) [µM] | time-dependent inactivation of nNOS (rat nNOS [2]) | other results
CSCC(=N)NCCC[C@H](N)C(=O)O [compound 1, (S)-2-Amino-5-(2-(methylthio)acetimidamido)pentanoic acid] | – | – | inactivator of nNOS | time-dependent inactivation of nNOS (rat nNOS [1]): time-dependent irreversible inhibitor of nNOS; amount of 2 produced from the inactivation of nNOS by 1 (nNOS): Approximately 0.53 µM
C[S+]([O-])CC(=N)NCCC[C@H](N)C(=O)O (stereo partly drawn) [compound 2, (2S)-2-Amino-5-(2-(methylsulfinyl)acetimidamido)pentanoic acid] | 461 ± 20 | 53 ± 2.4 | neither showed time-dependent inactivation | –
CS(=O)(=O)CC(=N)NCCC[C@H](N)C(=O)O [compound 3, (S)-2-Amino-5-(2-(methylsulfonyl)acetimidamido)pentanoic acid] | 507 ± 49 | 58.3 ± 5.6 | neither showed time-dependent inactivation | –
N=C(CS)NCCC[C@H](N)C(=O)O [compound 6, (S)-2-Amino-5-(2-mercaptoacetimidamido)pentanoic acid] | 3.64 ± 0.15 | 0.42 ± 0.017 | time- and concentration-dependent inactivator | Kd (ferric nNOS): 1.8 ± 0.1 µM; heme ligand type from difference spectra (ferric nNOS; ferric nNOS-H4B): type-II ligand; Kd (ferrous nNOS): 1.6 ± 0.3 µM; heme ligand type from difference spectra (ferrous nNOS; dithionite-reduced nNOS-H4B): still a type-II ligand; Ki (rat nNOS [2]): 2.9 ± 0.2 µM; kinact (rat nNOS [2]): 0.000767 s⁻¹; kinact/KI (rat nNOS [2]): 267 M⁻¹ s⁻¹; inactivation rate (kinact) relative to 1 (rat nNOS [2]; 6 versus 1): about half the inactivation rate

Now from value to molecule, other results behind:

IC50 (rat nNOS [3]) [µM] | Ki (rat nNOS [3]) [µM] | SMILES | time-dependent inactivation of nNOS (rat nNOS [2]) | other results
199 ± 7.1 | 22.9 ± 0.82 | N=C(C=O)NCCC[C@H](N)C(=O)O [compound 4, (S)-2-Amino-5-(2-oxoacetimidamido)pentanoic acid] | neither was a time-dependent inhibitor | –
13 ± 0.67 | 1.5 ± 0.08 | N=C(CO)NCCC[C@H](N)C(=O)O [compound 5, (S)-2-Amino-5-(2-hydroxyacetimidamido)pentanoic acid] | neither was a time-dependent inhibitor | –
